Data as given in ChEMBL document CHEMBL1122185, “Tricyclics with analgesic and antidepressant activity. 2. [[(Alkylamino)ethyl]thio]dibenzo[b,f]thiepins and 10,11-dihydro derivatives” (1982).
Several values for one entry are separate records, joined by “and”; a condition that tells them apart may be missing. Identical values can stand only once.

Tests used:
Format in all cases: functional
Mus musculus [1] = test: Analgesic activity was determined for inhibition of phenyl-p-quinone-induced writhing (PQW) after subcutaneous administration in mice; conditions: for ED50: sc
Method in brief: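 Mice were given phenyl-p-quinone to induce writhing, and inhibition of writhing was scored after subcutaneous dosing. The vehicle was distilled water with a few drops of Tween 80. ED50 was obtained by linear regression with 95% confidence limits.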

Mus musculus [2] = test: Antidepressant activity was determined to prevent tetrabenazine-induced ptosis(TBZ) after intraperitoneal administration in mice; conditions: ip
Method in brief: (§1)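 Mouse model measuring prevention of tetrabenazine-induced ptosis, with dosing orally or intraperitoneally. The vehicle was distilled water with a few drops of Tween 80. ED50 values were calculated by linear-regression analysis, with 95% confidence limits in parentheses.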

Rattus norvegicus [3] = test: Antidepressant activity was determined for potentiation of head twitching induced by 5-hydroxytryptophan-(5-HTP) after intraperitoneal administration in pargyline-pretreated rats; conditions: ip
Method in brief: (§2)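 In pargyline-pretreated rats, potentiation of 5-hydroxytryptophan-induced head twitching (stereotypy) was measured after intraperitoneal dosing. The vehicle was distilled water plus a few drops of Tween 80. ED50 was derived by linear regression with 95% confidence limits.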

Mus musculus [4] = test: Analgesic activity was determined for delay in response to noxious heat stimuli after intraperitoneal administration in mice, in tail flick assay
Method in brief: (§3)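 D'Amour-Smith tail-flick method in mice: delay in response to a noxious heat stimulus. Compounds were given in a vehicle of distilled water with a few drops of Tween 80. ED50 was calculated by linear-regression analysis with 95% confidence limits.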

Mus musculus [5] = test: Antidepressant activity was determined to prevent tetrabenazine-induced ptosis(TBZ) after oral administration in mice; method in brief: as §1
Mus musculus [6] = test: Antidepressant activity was determined to prevent tetrabenazine-induced ptosis(TBZ) after oral administration in mice.(value in parentheses indicates 95% confidence limits).; method in brief: as §1
Mus musculus [7] = test: Analgesic activity was determined for delay in response to noxious heat stimuli after subcutaneous administration in mice, in tail flick assay; conditions: for ED50: sc; method in brief: as §3
Rattus norvegicus [8] = test: Antidepressant activity was determined for potentiation of head twitching induced by 5-hydroxytryptophan-(5-HTP) after intraperitoneal administration in pargyline-pretreated rats,; conditions: ip; method in brief: as §2
[9] = Mus musculus, po, read-out: ED50

SMILES | ED50 (Mus musculus [1]) | ED50 (Rattus norvegicus [3]) | ED50 (Mus musculus [5]; [9]) | ED50 (Mus musculus [7]) | other results
CNCCSC1Cc2ccccc2Sc2ccc(F)cc21 (stereo unspecified) | 2.9 mg/kg | 8.1 mg/kg | 1.5 mg/kg | – | ED50 (Mus musculus [2]): 0.28 mg/kg; Inhibition (Mus musculus [4]): 60%
CN(C)CCSC1=Cc2ccccc2Sc2ccc(F)cc21 | > 10 mg/kg | > 10 mg/kg | – | > 25 mg/kg | ED50 (Mus musculus [6]): 3.6 mg/kg
CNCCSC1=Cc2ccccc2Sc2ccc(O)cc21 | > 10 mg/kg | > 10 mg/kg | 2 mg/kg | > 25 mg/kg | –
CN(C)CCSC1=Cc2ccccc2Sc2ccc(Cl)cc21 | 14.6 mg/kg | > 10 mg/kg | 3.7 mg/kg | > 25 mg/kg | –
CN(C)CCSC1Cc2ccccc2Sc2ccccc21 (stereo unspecified) | 3.3 mg/kg | > 10 mg/kg | – | – | Inhibition (Mus musculus [7]): 60%; Inhibition (Mus musculus [5]): 60%
CNCCSC1=Cc2ccccc2Sc2ccc(Cl)cc21 | 12.5 mg/kg | > 10 mg/kg | – | > 25 mg/kg | –
CN(C)CCSC1Cc2ccccc2Sc2ccc(F)cc21 (stereo unspecified) | 9 mg/kg | – | 1.2 mg/kg | > 25 mg/kg | ED50 (Rattus norvegicus [8]): > 10 mg/kg; ED50 (Mus musculus [5]): 0.91 mg/kg
CNCCSC1Cc2ccccc2Sc2ccccc21 (stereo unspecified) | 4.2 mg/kg | > 10 mg/kg | 8 mg/kg | – | Inhibition (Mus musculus [7]): 60%
CN(C)CCSC1Cc2ccccc2Sc2ccc(Cl)cc21 (stereo unspecified) | > 10 mg/kg | > 10 mg/kg | – | > 25 mg/kg | –
CNCCSC1=Cc2ccccc2Sc2ccc(F)cc21 | 8.9 mg/kg | > 10 mg/kg | 5.2 mg/kg | – | Inhibition (Mus musculus [7]): 50%
CNCCSC1Cc2ccccc2Sc2ccc(Cl)cc21 (stereo unspecified) | 4.4 mg/kg | 50 mg/kg | – | – | ED50 (Mus musculus [4]; ip): 63.6 mg/kg
CN(C)CCSC1=Cc2ccccc2Sc2ccccc21 | – | > 10 mg/kg | > 20 mg/kg | > 25 mg/kg | Inhibition (Mus musculus [1]): 64%
CNCCSC1=Cc2ccccc2Sc2ccccc21 | – | > 10 mg/kg | – | > 25 mg/kg | ED50 (Mus musculus [6]): 23.9 mg/kg
CC(C)=CCN1CC[C@]2(C)c3cc(O)ccc3C[C@H]1[C@H]2C [(+)-PENTAZOCINE] | 2.4 mg/kg | – | – | 14.6 mg/kg | –
CN(C)CCCN1c2ccccc2CCc2ccccc21 [IMIPRAMINE] | 10.7 mg/kg | > 10 mg/kg | – | > 25 mg/kg | ED50 (Mus musculus [5]): 2.8 mg/kg and 1.3 mg/kg
